PKD1 kinase inh: PKD1 (human) kinase inhibition | 0.056% of 200,000 active | Q15139 | inhibition, % (no concentration beside the values) | PKD1 kinase fluorescence polarization assay
Target sequence (Q15139 whole entry, looked up): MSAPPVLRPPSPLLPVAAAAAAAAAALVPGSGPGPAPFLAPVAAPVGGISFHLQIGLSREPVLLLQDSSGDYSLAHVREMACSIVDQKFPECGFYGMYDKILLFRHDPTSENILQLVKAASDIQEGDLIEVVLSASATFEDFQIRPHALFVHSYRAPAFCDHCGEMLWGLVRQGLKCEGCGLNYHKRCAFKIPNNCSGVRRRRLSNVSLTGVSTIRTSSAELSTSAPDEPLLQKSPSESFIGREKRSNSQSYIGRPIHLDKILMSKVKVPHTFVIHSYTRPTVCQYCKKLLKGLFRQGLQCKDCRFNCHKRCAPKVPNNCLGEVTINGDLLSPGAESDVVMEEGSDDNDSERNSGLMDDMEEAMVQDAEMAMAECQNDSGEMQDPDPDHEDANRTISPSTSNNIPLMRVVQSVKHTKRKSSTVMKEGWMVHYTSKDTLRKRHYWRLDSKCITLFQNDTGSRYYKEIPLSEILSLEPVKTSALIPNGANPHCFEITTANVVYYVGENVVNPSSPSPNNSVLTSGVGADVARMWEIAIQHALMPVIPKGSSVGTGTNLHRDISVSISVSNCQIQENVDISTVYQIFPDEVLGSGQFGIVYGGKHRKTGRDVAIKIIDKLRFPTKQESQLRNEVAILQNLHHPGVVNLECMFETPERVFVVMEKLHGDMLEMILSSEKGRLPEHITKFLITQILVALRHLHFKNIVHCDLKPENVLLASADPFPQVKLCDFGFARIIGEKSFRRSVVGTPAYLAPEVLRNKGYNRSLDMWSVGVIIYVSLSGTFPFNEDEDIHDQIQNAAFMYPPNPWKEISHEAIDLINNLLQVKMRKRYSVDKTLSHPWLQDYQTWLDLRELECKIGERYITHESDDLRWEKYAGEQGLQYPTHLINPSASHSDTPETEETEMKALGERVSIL
L major viab: Leishmania major promastigote growth inhibition; Leishmania major promastigotes, resazurin fluorescence viability; inhibition, % at 10 µM; 9% of 200,000 active; AID 1063;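 also: promastigotes grown with compound for 44 hours at 28 °C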
Rad51 HR inh: Rad51 (human) homologous recombination inhibition; Q06609; hRad51 DNA strand exchange, fluorescence dequenching; inhibition, % at 10 µM; 0.085% of 200,000 active;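 active = inhibition above 40% at the single screening dose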;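 also: 0% = DMSO control wells and 100% = blanks with heterologous ssDNA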
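Test system: preformed human Rad51 ssDNA filaments. Compound dosing: single dose, 10 µM final compound. Incubation: filaments 15 min 37 °C, then compound 30 min. Technique: FRET fluorescence dequenching, excitation 485 nm, emission 520 nm. Read-out basis: percent inhibition from fluorescence, normalised to plate control and blank means. Benchmarks: plate controls and plate blanks.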
CHOP inh: inhibitors of CHOP induction in ER stress response; CHO-K1 CHOP-promoter luciferase, tunicamycin-induced, 15-18 h; 3.8% of 220,000 active; inhibition, % at 10 µM;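 active = compounds that reduced the stress-induced luciferase reporter signal by more than about 70% of percent inhibition, limit read from the data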;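 also: 0% = tunicamycin plus vehicle and 100% = wells without tunicamycin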
Arbovirus anti: arbovirus infection inhibition; arbovirus infection cell-based antiviral screen; inhibition, % at 10 µM; 0.37% of 200,000 active; AID 1251; in the data active = inhibition above about 30%
Wee1 stabilizer: blocks degradation of human Wee1 kinase | HeLa Luc-Wee1K328M stability, luciferase luminescence; 100% = proteasome inhibitor MG132 effect | reporter increase, % at 5 µM | 1.2% of 220,000 active | AID 1321 | P30291;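 active = activation above the mean of all tested compounds plus 3 SD, set per screening run, cut at about 8.8% in these data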;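 also: cells exposed to compound for 20 h before luminescence read; 0% = DMSO alone and 100% = MG132 at 30 µM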
An asterisk follows results filed as active. Compounds with a hit are over-represented: about 12% of the library has one in this group of screens. Rule as the data show it, unless noted: active = inhibition above about 50%; inactive = the rest.

How did S=C(N/N=C/c1ccc(Cl)c(Cl)c1)Nc1ccccc1Cl do in these assays?
PKD1 kinase inh: 1; L major viab: -5; Rad51 HR inh: 1; CHOP inh: 55; Arbovirus anti: -12; Wee1 stabilizer: 0

Results for CC(=O)c1csc(CS(=O)(=O)c2ccccn2)n1 ?
Rad51 HR inh: 3; CHOP inh: -9; Wee1 stabilizer: 0

How did Cc1cccc(NC(=O)CSc2nc3ccccc3c3nc(CCc4c(C)n[nH]c4C)nn23)c1 do in these assays?
PKD1 kinase inh: -3; L major viab: 19; Rad51 HR inh: 2; CHOP inh: -3; Arbovirus anti: -28; Wee1 stabilizer: -1

How did O=c1c(C/C=C/c2ccccc2)c(O)ccn1CCc1c[nH]c2ccccc12 do in these assays?
PKD1 kinase inh: 11; L major viab: -2; Rad51 HR inh: -70; CHOP inh: 28; Arbovirus anti: 13; Wee1 stabilizer: -1

What do the screens show for `COc1ccc(CN2CCN(C(=O)c3cc(-c4cccnc4)nc4ccc(Cl)cc34)CC2)c(OC)c1OC`?
PKD1 kinase inh: -3; L major viab: 21; Rad51 HR inh: 13; CHOP inh: -1; Arbovirus anti: -8; Wee1 stabilizer: -2

Results for CCOCCCNC(=S)N1CCN(Cc2ccc3c(c2)OCO3)CC1 ?
PKD1 kinase inh: -6; L major viab: 74*; Rad51 HR inh: -3; CHOP inh: 16; Arbovirus anti: -15; Wee1 stabilizer: -3

Results for CCC(C)(C)c1ccc(OCCCC[n+]2ccccc2)c(C(C)(C)CC)c1 ?
PKD1 kinase inh: -6; L major viab: 100*; Rad51 HR inh: 8; CHOP inh: -3; Arbovirus anti: -23; Wee1 stabilizer: 2

Results for O=C(Nc1ccccc1F)c1ccc([N+](=O)[O-])s1 ?
PKD1 kinase inh: 1; L major viab: 100*; Rad51 HR inh: 11; CHOP inh: 0; Arbovirus anti: 4; Wee1 stabilizer: 0

What do the screens show for `Cc1noc(/C=C/c2cccs2)c1S(=O)(=O)N1CCC(C(=O)NCCCN2CCC(C)CC2)CC1`?
PKD1 kinase inh: 2; L major viab: 90*; CHOP inh: 5; Arbovirus anti: -14; Wee1 stabilizer: -3

How did CCCNC(=S)NC1CC2CCC(C1)N2Cc1ccccc1 (stereo unspecified) do in these assays?
PKD1 kinase inh: -6; L major viab: 66*; Rad51 HR inh: -4; CHOP inh: 18; Arbovirus anti: -7; Wee1 stabilizer: 3

What do the screens show for `Cn1c(N)c(C(=O)COC(=O)c2ccccn2)c(=O)n(C)c1=O`?
PKD1 kinase inh: -15; L major viab: -4; Rad51 HR inh: 4; CHOP inh: 16; Arbovirus anti: 7; Wee1 stabilizer: 2

What do the screens show for `CCOc1cc(CNCc2cccs2)ccc1OCC(=O)NC(C)(C)C`?
PKD1 kinase inh: -14; L major viab: 5; Rad51 HR inh: 3; CHOP inh: 18; Arbovirus anti: -3; Wee1 stabilizer: 2

What do the screens show for `Cc1ccc(Cl)cc1N1CCN(C(=O)Cc2ccc(-n3c(=O)[nH]c4ccsc4c3=O)cc2)CC1`?
PKD1 kinase inh: -5; L major viab: 57*; Rad51 HR inh: 9; CHOP inh: -4; Arbovirus anti: -10; Wee1 stabilizer: 1

Results for Cc1cc(NCCCN2CCOCC2)n2ncc(-c3ccc(Cl)cc3)c2n1 ?
PKD1 kinase inh: 2; L major viab: 99*; Rad51 HR inh: -2; CHOP inh: -8; Arbovirus anti: -7; Wee1 stabilizer: 2

Results for COCCCNC(=O)c1ccc(Cn2c(=O)c3ccccc3n(Cc3cc(C)ccc3C)c2=O)cc1 ?
PKD1 kinase inh: -7; L major viab: -1; Rad51 HR inh: 5; CHOP inh: 3; Arbovirus anti: -6; Wee1 stabilizer: 0

Results for COc1ccc(NC(=O)COc2ccc(/C=N/NC(=O)c3cccnc3)cc2OC)cc1 ?
PKD1 kinase inh: -7; L major viab: 55*; Rad51 HR inh: 3; CHOP inh: 17; Arbovirus anti: -1; Wee1 stabilizer: 0

Results for CCOC(=O)N1CCC(N2CCCC(C(=O)c3ccc4cc(OC)ccc4c3)C2)CC1 (stereo unspecified) ?
PKD1 kinase inh: -8; L major viab: 98*; Rad51 HR inh: 5; CHOP inh: 5; Arbovirus anti: -10; Wee1 stabilizer: 2

Results for Cc1nn(Cc2ccc(Cl)cc2Cl)c(C)c1NC(=O)c1sc2ccccc2c1Cl ?
PKD1 kinase inh: -3; L major viab: -4; Rad51 HR inh: 13; CHOP inh: 35; Arbovirus anti: -3; Wee1 stabilizer: -2

What do the screens show for `Cn1cnnc1SC1c2cccc3cccc(c23)C1NS(=O)(=O)c1ccc(Cl)cc1` (stereo unspecified)?
PKD1 kinase inh: -8; L major viab: 53*; Rad51 HR inh: -2; CHOP inh: 23; Arbovirus anti: -1; Wee1 stabilizer: 1

What do the screens show for `COC(=O)c1ccc2c(=O)n(-c3ccc(OC)cc3)c(=S)[nH]c2c1`?
PKD1 kinase inh: -3; L major viab: -5; CHOP inh: 10; Arbovirus anti: -1; Wee1 stabilizer: 0

How did O=C(COC(=O)C1(c2ccc(Cl)cc2)CCCC1)N1CCc2ccccc21 do in these assays?
PKD1 kinase inh: 0; L major viab: 2; Rad51 HR inh: -3; CHOP inh: 53; Arbovirus anti: -6; Wee1 stabilizer: 4

What do the screens show for `COC(=O)c1ccc([C@@H]2C[C@H]3CN(Cc4cccnc4)C(=O)[C@]34CCCN24)cc1`?
PKD1 kinase inh: -2; L major viab: -6; Rad51 HR inh: 5; CHOP inh: -16; Arbovirus anti: 2; Wee1 stabilizer: -2

What do the screens show for `Cc1cc(N2CCN(C)CC2)nc2ccc(NC(=O)c3ccc4c(c3)OCO4)cc12`?
PKD1 kinase inh: -2; L major viab: 100*; Rad51 HR inh: 7; CHOP inh: -67; Arbovirus anti: -20; Wee1 stabilizer: -2

Results for CCOC(=O)c1cnc2c(Cl)cc(Cl)cc2c1NCCOCCO ?
PKD1 kinase inh: -1; L major viab: 96*; Rad51 HR inh: -1; CHOP inh: 35; Arbovirus anti: -7; Wee1 stabilizer: -3

How did CCOC(=O)C1(Cc2ccccc2)CCCN(Cc2cccc(C(C)=O)c2)C1 (stereo unspecified) do in these assays?
PKD1 kinase inh: 9; L major viab: 11; Rad51 HR inh: -20; CHOP inh: 23; Arbovirus anti: 0; Wee1 stabilizer: 2

Results for c1ccc(CN2CCC(Nc3nc(-c4cccs4)nc4ccccc34)CC2)cc1 ?
PKD1 kinase inh: -2; L major viab: 100*; Rad51 HR inh: 5; CHOP inh: 75*; Arbovirus anti: -35; Wee1 stabilizer: -1

How did CN(C)/C=C/c1c([N+](=O)[O-])c2ccc(O)cc2n1-c1ccccc1 do in these assays?
Rad51 HR inh: 18; CHOP inh: 38; Wee1 stabilizer: 3

Results for CC(C)(C)c1cc(CN2CCCCC2)cc(C(C)(C)C)c1O ?
PKD1 kinase inh: -4; L major viab: 38; Rad51 HR inh: -1; CHOP inh: 43; Arbovirus anti: 16; Wee1 stabilizer: -2

What do the screens show for `CSc1nc(-c2ccc(Cl)cc2Cl)[nH]c(=O)c1C#N`?
PKD1 kinase inh: -3; L major viab: 0; CHOP inh: 34; Arbovirus anti: 42*; Wee1 stabilizer: 0

Results for COCCn1c(N)c(C#N)c2nc3ccccc3nc21 ?
PKD1 kinase inh: 2; L major viab: 3; Rad51 HR inh: -3; CHOP inh: 18; Arbovirus anti: -8; Wee1 stabilizer: 4
